Data as given in ChEMBL document CHEMBL1152957, “Synthesis and biological evaluation of novel 4-azaindolyl-indolyl-maleimides as glycogen synthase kinase-3beta (GSK-3beta) inhibitors” (Bioorg Med Chem, 2009).
Calls of active or inactive are those of the source. The rule behind the calls is not given here.

What was measured:
[1] = target: T1, Glycogen synthase kinase-3 beta (Homo sapiens, UniProt P49841); test: Inhibition of GSK3-beta in human SH-Sy5Y cells assessed as reduction of amyloid beta (25-35)-induced Tau hyperphosphorylation at Ser396 at 10 uM treated 1 hr before amyloid beta (25-35) challenge measured after 6 hrs by Western blotting; format: cell-based
Summary of the method: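 SH-SY5Y cells from ATCC kept in 1:1 DMEM:Ham's F12 with 10% FBS and penicillin/streptomycin under 5% CO2. Grown to about 80% confluence and serum-starved 12 h. Inhibitor added for 1 h, then amyloid beta 25–35 for 6 h. Lysed in SDS loading buffer and run on 10% SDS-PAGE. Western blot on PVDF with rabbit anti-Tau pS396 and ECL detection.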
Target sequence in this assay (P49841 whole entry, looked up): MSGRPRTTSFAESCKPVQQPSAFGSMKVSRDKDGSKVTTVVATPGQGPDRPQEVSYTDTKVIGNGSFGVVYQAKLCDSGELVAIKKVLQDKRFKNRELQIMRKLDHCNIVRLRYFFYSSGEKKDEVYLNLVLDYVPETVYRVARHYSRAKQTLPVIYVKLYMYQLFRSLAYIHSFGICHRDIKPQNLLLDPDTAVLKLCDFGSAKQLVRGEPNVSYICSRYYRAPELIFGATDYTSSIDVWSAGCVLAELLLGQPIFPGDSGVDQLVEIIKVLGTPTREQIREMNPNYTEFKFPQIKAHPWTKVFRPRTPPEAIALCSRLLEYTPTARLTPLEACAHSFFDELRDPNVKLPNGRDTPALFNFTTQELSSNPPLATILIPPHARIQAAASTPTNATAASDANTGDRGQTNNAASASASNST

[2] = target: T1, Glycogen synthase kinase-3 beta; test: Inhibition of recombinant GST-GSK3beta expressed in Escherichia coli BL21 (DE3)
Target sequence in this assay (P49841 whole entry): as the sequence (P49841 whole entry, looked up) above

[3] = target: T2, Protein kinase C epsilon type (Homo sapiens, UniProt Q02156); test: Inhibition of recombinant PKCE expressed in Bac-to Bac baculovirus system
T2 sequence (Q02156 whole entry): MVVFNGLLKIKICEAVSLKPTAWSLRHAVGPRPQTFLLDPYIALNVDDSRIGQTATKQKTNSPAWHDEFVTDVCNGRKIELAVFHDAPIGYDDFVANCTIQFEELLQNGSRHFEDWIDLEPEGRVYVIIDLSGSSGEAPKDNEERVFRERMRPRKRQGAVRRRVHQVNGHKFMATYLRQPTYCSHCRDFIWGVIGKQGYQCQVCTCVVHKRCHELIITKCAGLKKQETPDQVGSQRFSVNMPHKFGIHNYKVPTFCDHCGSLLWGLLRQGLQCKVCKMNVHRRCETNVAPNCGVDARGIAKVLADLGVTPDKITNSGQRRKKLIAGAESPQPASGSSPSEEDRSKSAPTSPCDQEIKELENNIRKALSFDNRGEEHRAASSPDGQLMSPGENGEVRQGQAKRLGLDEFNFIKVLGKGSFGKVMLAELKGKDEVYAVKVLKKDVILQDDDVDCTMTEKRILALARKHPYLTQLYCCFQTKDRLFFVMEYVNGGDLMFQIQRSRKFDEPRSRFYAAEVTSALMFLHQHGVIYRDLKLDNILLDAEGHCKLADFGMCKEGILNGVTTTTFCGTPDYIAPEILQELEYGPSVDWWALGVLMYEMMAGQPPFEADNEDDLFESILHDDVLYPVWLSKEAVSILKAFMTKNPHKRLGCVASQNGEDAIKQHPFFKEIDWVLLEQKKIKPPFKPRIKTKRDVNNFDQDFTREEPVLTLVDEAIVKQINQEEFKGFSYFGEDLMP

[4] = target: T3, Inhibitor of nuclear factor kappa-B kinase subunit beta (Homo sapiens, UniProt O14920); test: Inhibition of recombinant IKK2 expressed in Bac-to Bac baculovirus system
T3 sequence (O14920 whole entry): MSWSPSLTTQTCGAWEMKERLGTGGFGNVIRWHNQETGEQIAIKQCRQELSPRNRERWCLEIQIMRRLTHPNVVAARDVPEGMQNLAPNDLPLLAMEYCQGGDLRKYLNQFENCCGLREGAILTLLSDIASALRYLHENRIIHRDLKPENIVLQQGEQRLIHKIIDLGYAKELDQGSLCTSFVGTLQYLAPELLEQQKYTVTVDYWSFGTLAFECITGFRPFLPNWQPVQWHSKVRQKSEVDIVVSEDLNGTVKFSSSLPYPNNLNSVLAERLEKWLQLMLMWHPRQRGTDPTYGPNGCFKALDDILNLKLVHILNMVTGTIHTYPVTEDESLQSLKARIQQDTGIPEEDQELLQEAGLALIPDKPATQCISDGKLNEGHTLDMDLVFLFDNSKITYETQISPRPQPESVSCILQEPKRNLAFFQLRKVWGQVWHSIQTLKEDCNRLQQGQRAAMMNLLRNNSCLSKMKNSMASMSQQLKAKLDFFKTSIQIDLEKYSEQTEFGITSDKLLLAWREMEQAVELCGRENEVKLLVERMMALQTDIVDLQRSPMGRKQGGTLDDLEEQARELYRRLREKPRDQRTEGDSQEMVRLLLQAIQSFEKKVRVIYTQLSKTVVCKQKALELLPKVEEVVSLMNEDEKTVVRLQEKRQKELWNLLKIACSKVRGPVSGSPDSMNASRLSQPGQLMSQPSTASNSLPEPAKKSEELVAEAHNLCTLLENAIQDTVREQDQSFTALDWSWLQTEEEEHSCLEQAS

[5] = target: T4, Aurora kinase A (Homo sapiens, UniProt O14965); test: Inhibition of recombinant Aurora A expressed in Escherichia coli
T4 sequence (O14965 whole entry): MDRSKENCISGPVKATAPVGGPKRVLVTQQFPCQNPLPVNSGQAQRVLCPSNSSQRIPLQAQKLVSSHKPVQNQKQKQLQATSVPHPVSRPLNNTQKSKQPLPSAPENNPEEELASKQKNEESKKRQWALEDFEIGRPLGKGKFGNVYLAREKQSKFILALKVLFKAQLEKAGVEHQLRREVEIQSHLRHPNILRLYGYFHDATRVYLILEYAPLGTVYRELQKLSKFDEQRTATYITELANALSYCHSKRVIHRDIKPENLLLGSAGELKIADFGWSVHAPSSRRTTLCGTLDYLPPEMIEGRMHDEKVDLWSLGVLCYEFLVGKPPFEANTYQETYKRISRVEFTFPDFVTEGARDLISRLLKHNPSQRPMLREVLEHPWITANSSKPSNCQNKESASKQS

[6] = target: Dual specificity mitogen-activated protein kinase kinase 1 (Homo sapiens, UniProt Q02750); test: Inhibition of recombinant MEK1 expressed in Escherichia coli
[7] = target: Mitogen-activated protein kinase 3 (Homo sapiens, UniProt P27361); test: Inhibition of recombinant ERK1 expressed in Escherichia coli
Sequence of Mitogen-activated protein kinase 3 (P27361 whole entry): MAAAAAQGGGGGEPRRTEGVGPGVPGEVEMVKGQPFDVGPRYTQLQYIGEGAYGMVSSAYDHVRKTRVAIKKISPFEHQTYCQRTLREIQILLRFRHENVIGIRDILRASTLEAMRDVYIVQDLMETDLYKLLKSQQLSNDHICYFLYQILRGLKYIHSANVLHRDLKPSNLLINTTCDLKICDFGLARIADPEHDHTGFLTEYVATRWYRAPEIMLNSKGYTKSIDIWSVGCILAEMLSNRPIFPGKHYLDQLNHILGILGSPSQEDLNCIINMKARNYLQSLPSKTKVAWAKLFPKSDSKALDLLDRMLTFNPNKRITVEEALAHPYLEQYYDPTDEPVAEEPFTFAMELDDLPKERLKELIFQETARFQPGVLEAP

Sequence of Dual specificity mitogen-activated protein kinase kinase 1 (Q02750 whole entry): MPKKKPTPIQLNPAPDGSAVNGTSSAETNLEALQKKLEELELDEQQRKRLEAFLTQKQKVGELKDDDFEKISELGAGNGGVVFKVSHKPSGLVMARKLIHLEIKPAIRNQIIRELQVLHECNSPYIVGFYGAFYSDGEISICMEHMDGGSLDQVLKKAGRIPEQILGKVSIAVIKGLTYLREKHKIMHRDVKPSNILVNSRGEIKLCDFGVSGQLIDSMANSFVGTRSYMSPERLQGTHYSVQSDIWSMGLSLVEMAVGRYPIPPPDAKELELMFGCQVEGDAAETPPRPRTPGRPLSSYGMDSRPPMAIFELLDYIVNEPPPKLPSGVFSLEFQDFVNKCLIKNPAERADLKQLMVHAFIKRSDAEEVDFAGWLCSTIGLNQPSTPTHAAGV

Compound	Activity [1]	IC50 [2] [µM]	also measured
O=C1NC(=O)C(n2ccc3ncccc32)=C1c1cn(CCCn2ccnc2)c2cc(F)ccc12	–	0.31	–
O=C1NC(=O)C(n2ccc3ncccc32)=C1c1c[nH]c2ccccc12	–	30.6	–
COc1ccc2c(c1)c(C1=C(n3ccc4ncccc43)C(=O)NC1=O)cn2CCCn1ccnc1	inactive	0.48	–
COc1ccc2c(c1)c(C1=C(n3ccc4ncccc43)C(=O)NC1=O)cn2CCCN(C)C	–	22.5	–
O=C1NC(=O)C(n2ccc3ncccc32)=C1c1cn(CCn2ccnc2)c2ccccc12	inactive	0.26	IC50 [3]: > 40 µM; IC50 [4]: > 40 µM; IC50 [5]: > 40 µM; IC50 [6]: > 40 µM; IC50 [7]: > 40 µM
CN(C)CCCn1cc(C2=C(n3ccc4ncccc43)C(=O)NC2=O)c2ccc(Br)cc21	–	2.26	–
O=C1NC(=O)C(n2ccc3ncccc32)=C1c1cn(CCCn2ccnc2)c2ccc(Br)cc12	Active	0.14	IC50 [3]: > 40 µM; IC50 [4]: > 40 µM; IC50 [5]: > 40 µM; IC50 [6]: > 40 µM; IC50 [7]: > 40 µM
O=C1NC(=O)C(n2ccc3ncccc32)=C1c1cn(CCCn2ccnc2)c2cc(Br)ccc12	inactive	0.95	–
O=C1NC(=O)C(n2ccc3ncccc32)=C1c1cn(CCCCn2ccnc2)c2ccccc12	inactive	0.85	–
O=C1C(c2cn(CCCn3ccnc3)c3ccccc23)=C(n2ccc3ncccc32)C(=O)N1c1ccccc1	–	> 73.3	–
CN(C)CCCn1cc(C2=C(n3ccc4ncccc43)C(=O)NC2=O)c2ccc(F)cc21	–	12.4	–

Now from value to molecule, other results behind:

Activity [1]	IC50 [2] [µM]	Compound	also measured
Active	0.76	Cn1cc(C2=C(c3cn(CCCN4CCOCC4)c4ccccc34)C(=O)NC2=O)c2ncccc21	IC50 [3]: > 40 µM; IC50 [4]: > 40 µM; IC50 [5]: > 40 µM; IC50 [6]: > 40 µM; IC50 [7]: > 40 µM
–	1.14	Cn1cc(C2=C(c3cn(CCCO)c4ccccc34)C(=O)NC2=O)c2ncccc21	–
–	0.66	Cn1cc(C2=C(c3cn(CCCn4ccnc4)c4ccccc34)C(=O)NC2=O)c2ncccc21	–
–	13.6	CN(C)CCCn1cc(C2=C(n3ccc4ncccc43)C(=O)NC2=O)c2ccccc21	–
–	0.9	Cn1cc(C2=C(c3cn(CCN4CCOCC4)c4ccccc34)C(=O)NC2=O)c2ncccc21	–
–	12.4	O=C1NC(=O)C(n2ccc3ncccc32)=C1c1cn(CCCN2CCCCC2)c2ccccc12	–
–	1.79	O=C1NC(=O)C(n2ccc3ncccc32)=C1c1cn(CCCN2CCOCC2)c2ccccc12	–
–	0.55	O=C1NC(=O)C(n2ccc3ncccc32)=C1c1cn(CCCn2ccnc2)c2ccccc12	–
